In ChEMBL document CHEMBL1154864, “Oblongolides from the endophytic fungus Phomopsis sp. BCC 9789” (J Nat Prod, 2010) one finds IC50 and MIC data, which are given here for 15 compounds.

Values after ≈ are worked out from the molar mass of the structure shown.

Tested on in one assay: not listed separately
The experiment in a line: Cytotoxicity against human BC cells by SRB assay. Type of assay: functional, cell-based.
Conditions: not given
An outline of the steps:
(§1)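 Colorimetric cytotoxicity assay run on oral human epidermal carcinoma (KB), human breast cancer (BC), human small-cell lung cancer (NCI-H187) and African green monkey kidney fibroblast (Vero) cells. IC50 values are reported in µM.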
For orientation: The SRB assay estimates cell density from bound dye.
Turning to `C[C@H]1CC[C@H]2[C@@H](C=C[C@@H]3[C@@H](O)O[C@@H](CO)C(=O)[C@@]32C)C1`, the IC50 (in general, the midpoint of a concentration-inhibition curve) was greater than 71 µM.
On the same count and under the same terms, for `Cc1ccc(O)c2c1C[C@@H](C)OC2=O` the value was greater than 104 µM.
Still for that read-out and setting: for `C[C@H]1CC[C@H]2[C@@H](C=C[C@]3(O)COC(=O)[C@]23C)C1` [OBLONGOLIDE C] the value was greater than 85 µM; for `C[C@H]1CC[C@H]2[C@H](C1)[C@@H]1O[C@@H]1[C@@H]1COC(=O)[C@]21C` [OBLONGOLIDE Q], greater than 85 µM.
The same measure, in the same setting: for `C[C@H]1CC[C@H]2[C@@H](C=C[C@@H]3CO[C@](C)(O)C(=O)[C@@]32C)C1` [OBLONGOLIDE T] the value was greater than 76 µM; for `C[C@H]1CC[C@H]2[C@@H](C=C[C@@H]3COC(=O)[C@@](O)(CO)[C@@]32C)C1` [OBLONGOLIDE W1], greater than 71 µM; for `C[C@H]1CC[C@H]2[C@@H](C=C[C@@H]3COC(=O)[C@](O)(CO)[C@@]32C)C1` [OBLONGOLIDE W2], greater than 71 µM.
`C[C@H]1CC[C@H]2[C@@H](C=C[C@@H]3CO[C@@](O)(CO)C(=O)[C@@]32C)C1` [OBLONGOLIDE X] showed an IC50 greater than 71 µM.
The same measure, in the same setting: with `CO[C@]1(C(C)=O)OC[C@H]2C=C[C@H]3C[C@@H](C)CC[C@@H]3[C@]21C` [OBLONGOLIDE Y] the figure was 48 µM; with `CC(=O)[C@@]1(OCCc2ccccc2)OC[C@H]2C=C[C@H]3C[C@@H](C)CC[C@@H]3[C@]21C` [OBLONGOLIDE Z], 26 µM; with `C[C@H]1CC[C@H]2[C@@H](C=C[C@@H]3COC(=O)[C@@]32C)C1` [OBLONGOLIDE], greater than 91 µM.

For the next assay, the system named is KB. The experiment in a line: Cytotoxicity against human KB cells by SRB assay. In kind it is functional, cell-based.
Conditions: not given
An outline of the steps:
as §1
As to `C[C@H]1CC[C@H]2[C@@H](C=C[C@@H]3[C@@H](O)O[C@@H](CO)C(=O)[C@@]32C)C1`, the IC50 was greater than 71 µM.
Same read-out and setting: with `Cc1ccc(O)c2c1C[C@@H](C)OC2=O` the figure was greater than 104 µM; with `COc1cccc2c1C(=O)c1c(O)c3c(c(O)c1C2=O)C[C@@](O)(C(=O)CO)C[C@@H]3O[C@H]1C[C@H](N)[C@H](O)[C@H](C)O1` [DOXORUBICIN], 0.24 µM; with `C[C@H]1CC[C@H]2[C@@H](C=C[C@]3(O)COC(=O)[C@]23C)C1` [OBLONGOLIDE C], greater than 85 µM.
Compound `C[C@H]1CC[C@H]2[C@H](C1)[C@@H]1O[C@@H]1[C@@H]1COC(=O)[C@]21C` [OBLONGOLIDE Q] showed an IC50 greater than 85 µM.
The same measure, in the same setting: for `C[C@H]1CC[C@H]2[C@@H](C=C[C@@H]3CO[C@](C)(O)C(=O)[C@@]32C)C1` [OBLONGOLIDE T] the value was greater than 76 µM; for `C[C@H]1CC[C@H]2[C@@H](C=C[C@@H]3COC(=O)[C@@](O)(CO)[C@@]32C)C1` [OBLONGOLIDE W1], greater than 71 µM; for `C[C@H]1CC[C@H]2[C@@H](C=C[C@@H]3COC(=O)[C@](O)(CO)[C@@]32C)C1` [OBLONGOLIDE W2], greater than 71 µM.
Same read-out and setting: with `C[C@H]1CC[C@H]2[C@@H](C=C[C@@H]3CO[C@@](O)(CO)C(=O)[C@@]32C)C1` [OBLONGOLIDE X] the figure was greater than 71 µM; with `CO[C@]1(C(C)=O)OC[C@H]2C=C[C@H]3C[C@@H](C)CC[C@@H]3[C@]21C` [OBLONGOLIDE Y], greater than 72 µM; with `CC(=O)[C@@]1(OCCc2ccccc2)OC[C@H]2C=C[C@H]3C[C@@H](C)CC[C@@H]3[C@]21C` [OBLONGOLIDE Z], 37 µM.
Same read-out and setting: for `C[C@H]1CC[C@H]2[C@@H](C=C[C@@H]3COC(=O)[C@@]32C)C1` [OBLONGOLIDE] the value was greater than 91 µM.

In a further assay the test system is Human alphaherpesvirus 1. The experiment in a line: Antiviral activity against Herpes simplex virus type 1. Type of assay: functional, organism-based.
Conditions: not given
In outline:
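HSV-1 antiviral activity read out by a colorimetric method, with IC50 values in µM.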
Turning to `Nc1nc2c(ncn2COCCO)c(=O)[nH]1` [ACYCLOVIR], the midpoint of inhibition, the IC50, lay at 13 µM.

Another assay concerns Mycobacterium tuberculosis. Kind of assay: Antituberculosis activity against Mycobacterium tuberculosis H37Ra after 4 days by Alamar blue assay. Type of assay: functional. The conditions noted are these: 96 h. In outline:
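Microplate resazurin (Alamar Blue) growth-inhibition assay against M. tuberculosis H37Ra; MIC taken as the lowest concentration giving ≥90% growth inhibition.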
As to `C[C@H]1CC[C@H]2[C@@H](C=C[C@@H]3[C@@H](O)O[C@@H](CO)C(=O)[C@@]32C)C1`, the MIC (in general, the smallest concentration in the dilution series that meets the test's criterion for growth inhibition) was greater than 178 µM.
`Cc1ccc(O)c2c1C[C@@H](C)OC2=O`: the MIC was greater than 260 µM.
The same measure, in the same setting: for `NNC(=O)c1ccncc1` [ISONIAZID] the value was 0.36 µM (≈ 0.0494 µg/mL); for `C[C@H]1CC[C@H]2[C@@H](C=C[C@]3(O)COC(=O)[C@]23C)C1` [OBLONGOLIDE C], greater than 212 µM; for `C[C@H]1CC[C@H]2[C@H](C1)[C@@H]1O[C@@H]1[C@@H]1COC(=O)[C@]21C` [OBLONGOLIDE Q], greater than 212 µM.
The same measure, in the same setting: for `C[C@H]1CC[C@H]2[C@@H](C=C[C@@H]3CO[C@](C)(O)C(=O)[C@@]32C)C1` [OBLONGOLIDE T] the value was greater than 189 µM; for `C[C@H]1CC[C@H]2[C@@H](C=C[C@@H]3COC(=O)[C@@](O)(CO)[C@@]32C)C1` [OBLONGOLIDE W1], 178 µM (≈ 49.9 µg/mL).
Still for that read-out and setting: for `C[C@H]1CC[C@H]2[C@@H](C=C[C@@H]3COC(=O)[C@](O)(CO)[C@@]32C)C1` [OBLONGOLIDE W2] the value was greater than 178 µM; for `C[C@H]1CC[C@H]2[C@@H](C=C[C@@H]3CO[C@@](O)(CO)C(=O)[C@@]32C)C1` [OBLONGOLIDE X], greater than 178 µM.
For the compound `CO[C@]1(C(C)=O)OC[C@H]2C=C[C@H]3C[C@@H](C)CC[C@@H]3[C@]21C` [OBLONGOLIDE Y], the MIC is greater than 180 µM.
On the same count and under the same terms, with `CC(=O)[C@@]1(OCCc2ccccc2)OC[C@H]2C=C[C@H]3C[C@@H](C)CC[C@@H]3[C@]21C` [OBLONGOLIDE Z] the figure was greater than 136 µM; with `C[C@H]1CC[C@H]2[C@@H](C=C[C@@H]3COC(=O)[C@@]32C)C1` [OBLONGOLIDE], 227 µM (≈ 50 µg/mL).

The subject of another assay is Vero. The experiment in a line: Cytotoxicity against African green monkey Vero cells by SRB assay. In kind it is cell-based. The conditions noted are these: Chlorocebus sabaeus. In outline:
as §1
Turning to `C[C@H]1CC[C@H]2[C@@H](C=C[C@@H]3[C@@H](O)O[C@@H](CO)C(=O)[C@@]32C)C1`, the IC50 was greater than 178 µM.
Still for that read-out and setting: with `Cc1ccc(O)c2c1C[C@@H](C)OC2=O` the figure was greater than 260 µM; with `Cc1c2ccncc2c(C)c2c1[nH]c1ccccc12` [ELLIPTECINE], 1.75 µM; with `C[C@H]1CC[C@H]2[C@@H](C=C[C@]3(O)COC(=O)[C@]23C)C1` [OBLONGOLIDE C], greater than 212 µM.
On the same count and under the same terms, for `C[C@H]1CC[C@H]2[C@H](C1)[C@@H]1O[C@@H]1[C@@H]1COC(=O)[C@]21C` [OBLONGOLIDE Q] the value was greater than 212 µM; for `C[C@H]1CC[C@H]2[C@@H](C=C[C@@H]3CO[C@](C)(O)C(=O)[C@@]32C)C1` [OBLONGOLIDE T], greater than 189 µM.
Same read-out and setting: with `C[C@H]1CC[C@H]2[C@@H](C=C[C@@H]3COC(=O)[C@@](O)(CO)[C@@]32C)C1` [OBLONGOLIDE W1] the figure was greater than 178 µM; with `C[C@H]1CC[C@H]2[C@@H](C=C[C@@H]3COC(=O)[C@](O)(CO)[C@@]32C)C1` [OBLONGOLIDE W2], greater than 178 µM; with `C[C@H]1CC[C@H]2[C@@H](C=C[C@@H]3CO[C@@](O)(CO)C(=O)[C@@]32C)C1` [OBLONGOLIDE X], 96 µM.
`CO[C@]1(C(C)=O)OC[C@H]2C=C[C@H]3C[C@@H](C)CC[C@@H]3[C@]21C` [OBLONGOLIDE Y] came in with an IC50 greater than 180 µM.
Still for that read-out and setting: for `CC(=O)[C@@]1(OCCc2ccccc2)OC[C@H]2C=C[C@H]3C[C@@H](C)CC[C@@H]3[C@]21C` [OBLONGOLIDE Z] the value was 60 µM; for `C[C@H]1CC[C@H]2[C@@H](C=C[C@@H]3COC(=O)[C@@]32C)C1` [OBLONGOLIDE], greater than 227 µM.

The test system of another assay is NCI-H187. Kind of assay: Cytotoxicity against human NCI-H187 cells by SRB assay. In kind it is functional, cell-based.
Conditions: not given
An outline of the steps:
as §1
`C[C@H]1CC[C@H]2[C@@H](C=C[C@@H]3[C@@H](O)O[C@@H](CO)C(=O)[C@@]32C)C1` came in with an IC50 greater than 71 µM.
The same measure, in the same setting: with `Cc1ccc(O)c2c1C[C@@H](C)OC2=O` the figure was greater than 104 µM.
Same read-out and setting: with `COc1cccc2c1C(=O)c1c(O)c3c(c(O)c1C2=O)C[C@@](O)(C(=O)CO)C[C@@H]3O[C@H]1C[C@H](N)[C@H](O)[C@H](C)O1` [DOXORUBICIN] the figure was 0.08 µM; with `C[C@H]1CC[C@H]2[C@@H](C=C[C@]3(O)COC(=O)[C@]23C)C1` [OBLONGOLIDE C], greater than 85 µM; with `C[C@H]1CC[C@H]2[C@H](C1)[C@@H]1O[C@@H]1[C@@H]1COC(=O)[C@]21C` [OBLONGOLIDE Q], greater than 85 µM.
On the same count and under the same terms, with `C[C@H]1CC[C@H]2[C@@H](C=C[C@@H]3CO[C@](C)(O)C(=O)[C@@]32C)C1` [OBLONGOLIDE T] the figure was greater than 76 µM.
The compound `C[C@H]1CC[C@H]2[C@@H](C=C[C@@H]3COC(=O)[C@@](O)(CO)[C@@]32C)C1` [OBLONGOLIDE W1] displayed an IC50 greater than 71 µM.
`C[C@H]1CC[C@H]2[C@@H](C=C[C@@H]3COC(=O)[C@](O)(CO)[C@@]32C)C1` [OBLONGOLIDE W2] registered an IC50 greater than 71 µM.
`C[C@H]1CC[C@H]2[C@@H](C=C[C@@H]3CO[C@@](O)(CO)C(=O)[C@@]32C)C1` [OBLONGOLIDE X] displayed an IC50 greater than 71 µM.
The same measure, in the same setting: with `CO[C@]1(C(C)=O)OC[C@H]2C=C[C@H]3C[C@@H](C)CC[C@@H]3[C@]21C` [OBLONGOLIDE Y] the figure was greater than 72 µM; with `CC(=O)[C@@]1(OCCc2ccccc2)OC[C@H]2C=C[C@H]3C[C@@H](C)CC[C@@H]3[C@]21C` [OBLONGOLIDE Z], 32 µM; with `C[C@H]1CC[C@H]2[C@@H](C=C[C@@H]3COC(=O)[C@@]32C)C1` [OBLONGOLIDE], greater than 91 µM.
